The values below come from ChEMBL document CHEMBL1949625, “Hydroxyl may not be indispensable for raltegravir: Design, synthesis and SAR Studies of raltegravir derivatives as HIV-1 inhibitors” (Eur J Med Chem, 2012).

Series [1] deals with Human immunodeficiency virus 1. The experiment in a line: Antiviral activity against HIV1 harboring VSV glycoprotein-G co-transfected with luciferase gene infected in human TZM-bl cells assessed as inhibition of viral replication after 48 hrs by microplate luminometer based luciferase assay. In kind it is functional, organism-based. The settings on record: Human immunodeficiency virus 1, TZM-bl. In a few lines: (§1)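 TZM-bl cells seeded at 10^4 cells/well; next day compounds (from DMSO stocks) added, then pseudotyped virus; final DMSO 2% in all wells. Incubated 48 h at 37 °C, humidified CO2. Steady-glow substrate added directly, lysis 20 min in dark, luciferase luminescence read. AZT and MK-0518 as assay controls. Primary screen run at 10 μM.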

The nature of series [2]: Cytotoxicity against human TZM-bl cells after 48 hrs by MTT assay. In kind it is cell-based. In a few lines: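 TZM-bl cells plated and incubated 18 h at 37 °C, then exposed to compounds for 48 h. MTT (5 mg/mL, 20 uL) added for 3 h at 37 °C; plates shaken 10 min at room temperature. OD550 read with 690 nm reference.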
On the technique in general: Tetrazolium assays rely on reduction of a dye to a coloured formazan, in cell work by metabolically active cells.

Series [3] relates to Human immunodeficiency virus 1. The experiment in a line: Antiviral activity against HIV1 harboring VSV glycoprotein-G co-transfected with luciferase gene infected in human TZM-bl cells assessed as inhibition of viral replication at 10 uM after 48 hrs by microplate luminometer based luciferase assay. Format: functional. As to conditions: for inhibition at 10 µM: Human immunodeficiency virus 1, TZM-bl, 48 h. An outline of the steps: as §1

`COc1nc(C(C)(C)NC(=O)c2nnc(C)o2)nc(C(=O)NCc2ccc(F)cc2)c1[O-].[K+]`: the IC50 (commonly the concentration that inhibits the measured activity by half) in series [1] came out at 200 nM. For the same compound, in series [2], the Activity result is given as “Non-toxic”. Also, in series [3], the inhibition (in general, the drop in the measured response relative to a control, in per cent) at 10 µM is 92.9%.

For the compound `COc1nc(C(C)(C)NC(=O)c2nnc(C)o2)nc(C(=O)NCc2ccc(F)cc2)c1O`, in series [2], the Activity entry is reported as “Non-toxic”. In addition, the “inhibition (INH)” value in series [3] was determined as 94.1%.

For `Cc1nnc(C(=O)NC(C)(C)c2nc(NCc3ccc(F)cc3)c(O)c(C(=O)NCc3ccc(F)cc3)n2)o1`, the Activity result in series [2] is on record as “Non-toxic”. The inhibition at 10 µM in series [3] is 47.5%.

Take `CC(=O)Oc1c(C(=O)NCc2ccc(F)cc2)nc(C(C)(C)NC(=O)c2nnc(C)o2)n(C)c1=O`: in series [1], the IC50 came to 1 nM. In addition, the Activity result in series [2] is “Non-toxic”. The inhibition at 10 µM in series [3] came out at 95.1%.

Consider `Cc1nnc(C(=O)NC(C)(C)c2nc(C(=O)NCc3ccc(F)cc3)c(OS(C)(=O)=O)c(=O)n2C)o1`, for which the IC50 in series [1] amounted to 2.4 nM. The Activity entry in series [2] is “Non-toxic”. Also, the inhibition at 10 µM in series [3] came out at 92.7%.

Turning to `Cc1nnc(C(=O)NC(C)(C)c2nc(C(=O)NCc3ccc(F)cc3)c(OC(=O)c3ccccc3)c(=O)n2C)o1`, the IC50 in series [1] amounted to 4e-05 nM. Besides, in series [2], the Activity entry is on record as “Non-toxic”. In series [3], the inhibition at 10 µM is 100%.

In the case of `Cc1cc(C)c(S(=O)(=O)Oc2c(C(=O)NCc3ccc(F)cc3)nc(C(C)(C)NC(=O)c3nnc(C)o3)n(C)c2=O)c(C)c1`, the IC50 in series [1] came out at 0.04 nM. For the same compound, in series [2], the Activity result is “Non-toxic”. Moreover, in series [3], the inhibition at 10 µM was determined as 94.9%.

For the compound `COc1nc(C(C)(C)NC(=O)c2nnc(C)o2)nc(C(=O)NCc2ccc(F)cc2)c1OC(C)=O`, in series [1], the IC50 was determined as 7.3 nM. Also, the Activity entry in series [2] is reported as “Non-toxic”. In addition, the inhibition at 10 µM in series [3] was found to be 94.2%.

Turning to `COc1nc(C(C)(C)NC(=O)c2nnc(C)o2)nc(C(=O)NCc2ccc(F)cc2)c1OS(C)(=O)=O`, the IC50 in series [1] was determined as 32.8 nM. For the same compound, the Activity entry in series [2] is listed as “Non-toxic”. For the same compound, the inhibition at 10 µM in series [3] came out at 88.3%.

`COc1nc(C(C)(C)NC(=O)c2nnc(C)o2)nc(C(=O)NCc2ccc(F)cc2)c1OC(=O)c1ccccc1`: in series [1], the IC50 amounted to 14.7 nM. Besides, the Activity result in series [2] is listed as “Non-toxic”. The inhibition at 10 µM in series [3] is 93.4%.

As to `COc1nc(C(C)(C)NC(=O)c2nnc(C)o2)nc(C(=O)NCc2ccc(F)cc2)c1OS(=O)(=O)c1c(C)cc(C)cc1C`, the IC50 in series [1] was 1200 nM. Besides, in series [2], the Activity entry is “Non-toxic”. In series [3], the inhibition at 10 µM turned out to be 79.7%.

Consider `CCN(CC)C(=O)C(=O)NC(C)(C)c1nc(C(=O)OC)c(OC(=O)c2ccccc2)c(=O)n1C`, for which, in series [2], the Activity result is listed as “Non-toxic”. Moreover, in series [3], the inhibition at 10 µM is -2.7%.

In the case of `CCN(CC)C(=O)C(=O)NC(C)(C)c1nc(C(=O)NCc2ccc(F)cc2)c(O)c(=O)n1C`, the IC50 in series [1] is 0.5 nM. The Activity entry in series [2] was “Non-toxic”. Besides, the inhibition at 10 µM in series [3] came out at 95.5%.

On to `CCN(CC)C(=O)C(=O)NC(C)(C)c1nc(C(=O)NCc2ccc(F)cc2)c(OC(C)=O)c(=O)n1C`, for which the IC50 in series [1] amounted to 0.062 nM. In addition, in series [2], the Activity result is recorded as “Non-toxic”. In series [3], the inhibition at 10 µM is 94.2%.

On to `CCN(CC)C(=O)C(=O)NC(C)(C)c1nc(C(=O)NCc2ccc(F)cc2)c(OS(C)(=O)=O)c(=O)n1C`, for which, in series [1], the IC50 was 0.64 nM. Further, the Activity result in series [2] is recorded as “Non-toxic”. In addition, the inhibition at 10 µM in series [3] stood at 93.7%.

On to `CCN(CC)C(=O)C(=O)NC(C)(C)c1nc(C(=O)NCc2ccc(F)cc2)c(OC(=O)c2ccccc2)c(=O)n1C`, for which, in series [1], the IC50 is 8e-05 nM. For the same compound, the Activity entry in series [2] is listed as “Non-toxic”. The inhibition at 10 µM in series [3] was 92.8%.

For `CCN(CC)C(=O)C(=O)NC(C)(C)c1nc(C(=O)NCc2ccc(F)cc2)c(OS(=O)(=O)c2c(C)cc(C)cc2C)c(=O)n1C`, the IC50 in series [1] was 0.3 nM. Besides, the Activity result in series [2] was “Non-toxic”. Also, in series [3], the inhibition at 10 µM was 77.7%.

In the case of `CCN(CC)C(=O)C(=O)NC(C)(C)c1nc(OC)c(OC(=O)c2ccccc2)c(C(=O)OC)n1`, the Activity entry in series [2] is given as “Non-toxic”. For the same compound, the inhibition at 10 µM in series [3] was 19.8%.

Consider `CCN(CC)C(=O)C(=O)NC(C)(C)c1nc(OC)c(O)c(C(=O)NCc2ccc(F)cc2)n1`, for which the Activity entry in series [2] is “Non-toxic”. In addition, the inhibition at 10 µM in series [3] amounted to 44.9%.

Take `CCN(CC)C(=O)C(=O)NC(C)(C)c1nc(OC)c(OC(C)=O)c(C(=O)NCc2ccc(F)cc2)n1`: the Activity entry in series [2] was “Non-toxic”. The inhibition at 10 µM in series [3] was determined as 59.3%.

On to `CCN(CC)C(=O)C(=O)NC(C)(C)c1nc(OC)c(OS(C)(=O)=O)c(C(=O)NCc2ccc(F)cc2)n1`, for which the Activity result in series [2] is “Non-toxic”. The inhibition at 10 µM in series [3] stood at 28.6%.

As to `CCN(CC)C(=O)C(=O)NC(C)(C)c1nc(OC)c(OC(=O)c2ccccc2)c(C(=O)NCc2ccc(F)cc2)n1`, in series [2], the Activity entry is on record as “Non-toxic”. Further, the inhibition at 10 µM in series [3] worked out at 52.1%.

For the compound `CCN(CC)C(=O)C(=O)NC(C)(C)c1nc(OC)c(OS(=O)(=O)c2c(C)cc(C)cc2C)c(C(=O)NCc2ccc(F)cc2)n1`, in series [2], the Activity result was “Non-toxic”. In addition, the inhibition at 10 µM in series [3] amounted to 6%.

In the case of `Cc1nnc(C(=O)NC(C)(C)c2nc(C(=O)NCc3ccc(F)cc3)c(O)c(=O)n2C)o1` [RALTEGRAVIR POTASSIUM], the IC50 in series [1] was 8 nM. Also, the inhibition at 10 µM in series [3] is 95.1%.

Turning to `Cc1cn([C@H]2C[C@H](N=[N+]=[N-])[C@@H](CO)O2)c(=O)[nH]c1=O` [ZIDOVUDINE], the inhibition at 10 µM in series [3] was determined as 100%.
